Shown are actives, neighbours in structure and some others; about 0.99% of the full set was active somewhere.
GSK3A inh: blockers of GSK3A enzyme activity – biochemical, luminescence, cell-free homogeneous, HTS, primary screen; GSK-3 alpha kinase, ADP-Glo luminescence, 60 min; inhibition, % at 10 µM; actives 0.1% (n = 320,000); AID 2650, 2010;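 active = more than half of replicates show inhibition above 20%; inconclusive = some but at most half of replicates above 20% inhibition; inactive = no replicate shows inhibition above 20%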;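 also: GST-tagged GSK-3 alpha with peptide substrate and 25 µM ATP; 0% = DMSO neutral wells and 100% = GW8510 positive control wells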
Rce1 inhib: yeast Rce1p protease inhibitors, primary screen, biochemical, fluorescence, cell-free homogeneous; yeast membranes, quenched prenylated peptide cleavage fluorescence; calls only; actives 0.27% (n = 290,000); CAAX prenyl protease 2 (Saccharomyces cerevisiae (strain ATCC 204508 / S288c)), Q03530;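 active = fall in fluorescence gain of 50% or more versus controls, with final raw signal at or below 3038400; inconclusive = same 50% fall but final raw signal above 3038400; inactive = fall in fluorescence gain under 50%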;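 also: plate controls were neutral control wells for no effect and wells lacking membranes for full effect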
Target sequence (Q03530 whole entry, looked up): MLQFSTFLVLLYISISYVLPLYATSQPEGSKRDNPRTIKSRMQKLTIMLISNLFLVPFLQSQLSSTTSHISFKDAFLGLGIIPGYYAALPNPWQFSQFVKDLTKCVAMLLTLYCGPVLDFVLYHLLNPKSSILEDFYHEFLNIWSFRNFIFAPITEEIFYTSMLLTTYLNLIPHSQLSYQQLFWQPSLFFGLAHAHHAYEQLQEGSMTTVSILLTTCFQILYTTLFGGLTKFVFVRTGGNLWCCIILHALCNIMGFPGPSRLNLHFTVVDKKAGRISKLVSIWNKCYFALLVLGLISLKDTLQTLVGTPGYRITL
Dyrk1A ADPGlo: rat Dyrk1A kinase inhibitors, primary screen, biochemical, single point, plate reader | inhibition, % at 12.5 µM | ADP-Glo luminescence, NFATc1 peptide | actives 0.43% (n = 310,000); in the data active = inhibition above about 50%;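 also: plate controls were vehicle with enzyme for no effect and no enzyme for full effect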
STK33 kinase inh: inhibitors of purified STK33 kinase, primary screen, biochemical, ADP-Glo luminescence, homogeneous, cell-free; Serine/threonine-protein kinase 33 (Homo sapiens), Q9BYT3; MBP phosphorylation; inhibition, % at 10 µM; actives 0.073% (n = 320,000); AID 2661, 2010;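 active = inhibition at or above 25%, using the most active replicate where run in duplicate; inactive = inhibition below 25%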
GSK3beta inhib: human GSK3beta kinase inhibitors, primary screen, biochemical, cell-free homogeneous, HTS; GST-GSK3beta kinase, ADP-Glo luminescence, 60 min; hits give low values; AID 2097, 2009; Glycogen synthase kinase-3 beta (Homo sapiens), P49841; activity score (negative = inhibition), % at 10 µM; actives 0.038% (n = 300,000);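 active = more than half of replicate wells score below -50%, meaning over 50% inhibition versus plate controls; inconclusive = some replicates but at most half score below -50%; inactive = no replicate scores below -50%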;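 also: 0% = median DMSO wells and -100% = median GW8510 positive control wells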
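Test system – GST-tagged human GSK3beta kinase, cell-free · Incubation – 60 min enzyme reaction, room temperature · Signal – ADP-Glo luminescence · Also added – peptide substrate and ATP at 25 µM · Controls – DMSO neutral wells and GW8510 at 20 µM as positive · Buffer or medium – Tris/MgCl2 kinase buffer · Measure – Luminescence-derived activity versus plate DMSO and GW8510 wells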
AI-2 QS mod: Vibrio harveyi AI-2 quorum sensing modulators, primary screen, JMH597 strain, luminescence/OD600 ratio. actives 0.4% (n = 300,000). Vibrio harveyi JMH597 AI-2 luminescence/OD600 ratio, 9 h; hits give low values; strain lacks LuxN and CqsS sensors; 0 = neutral-control median. activity change, % at 7.5 µM; in the data active = activity change below about -75%, passing the limit was not always enough; inconclusive = no clear call, values can overlap the other calls;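 also: luminescence divided by OD600 gain over 9 h not by final OD600 alone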
JMH597 growth: Vibrio harveyi growth inhibition, confirmation, counter-screen for AI-2 quorum sensing project, JMH597 strain, OD600 absorbance; growth inhibition, % at 7.5 µM; 9 h; lacks LuxN and CqsS sensors; actives 1% (n = 750); AID 2726, 2010; shares compounds with AI-2 QS mod;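 active = every replicate shows growth inhibition above 50%; inconclusive = at least half, but not all, replicates pass that cutoff; inactive = fewer than half of replicates pass it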
BB721 lum counter: luminescence inhibition in constitutive-on V. harveyi, confirmation, counter-screen for LuxS inhibitor project, strain BB721, luminescence readout | actives 95% (n = 750) | Vibrio harveyi BB721 luminescence, 9 h | shares compounds with AI-2 QS mod | inhibition, % at 7.5 µM;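 active = inhibition above about 80% in every replicate, not just on average, limit read from the data; inconclusive = at least half of replicates past the limit, but not all; inactive = fewer than half of replicates past the limit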
BB721 growth rt: growth inhibition of V. harveyi BB721, confirmation, cytotoxicity control for AI-2 quorum sensing inhibitors, strain BB721, absorbance OD600; shares compounds with AI-2 QS mod; Vibrio harveyi BB721 growth, 9 h; growth inhibition, % at 7.5 µM; actives 3% (n = 750);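 active = every replicate shows growth inhibition above 50%; inconclusive = at least half but not all replicates above 50% inhibition; inactive = under half of replicates above 50% inhibition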
JMH597 AI-2 mod: Vibrio harveyi AI-2 signaling luminescence modulation – JMH597 strain, confirmation; Vibrio harveyi JMH597 AI-2 quorum sensing luminescence, 9 h; luxN and CqsS knockout, AI-2 only; inhibition, % at 7.5 µM; actives 97% (n = 750); shares compounds with AI-2 QS mod;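 active = every replicate shows more than 75% inhibition of signal versus neutral control wells; inconclusive = half to three quarters of replicates exceed 75% inhibition; inactive = fewer than half of replicates exceed 75% inhibition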
* marks the source's active call; other numbers are inactive results; i = inactive; ? = inconclusive; . = not tested or not shown; + = active, no number.

SMILES	GSK3A inh	Rce1 inhib	Dyrk1A ADPGlo	STK33 kinase inh	GSK3beta inhib	AI-2 QS mod	JMH597 growth	BB721 lum counter	BB721 growth rt	JMH597 AI-2 mod
O=C(COc1ccccc1F)Nc1ccc(S(=O)(=O)NCc2ccco2)cc1	0	i	0	-1	1	-92*	29	99*	-12	99*
C(=C\c1nc(-c2ccncc2)no1)/c1ccccc1	3	i	-4	0	0	-43	.	.	.	.
O=C(Nc1cc(-c2ccccc2)[nH]n1)c1ccc(Cl)cc1	0	i	0	-3	0	-82*	16	96*	22	96*
CC(=O)Nc1ccc(C(=O)OCc2ccc(Cl)cc2)cc1	-2	i	-7	-1	-1	-91*	-12	97*	58*	96*
Cc1ccccc1CCNC(=O)C1CC(O)CN1C(=O)Nc1ccccc1 (stereo not drawn)	-3	.	.	-1	.	.	.	.	.	.
C[C@H](NC(=O)CCCOc1ccc(Cl)cc1Cl)c1nnc2ccccn12	-1	i	.	0	4	14	.	.	.	.
O=C(O)c1cc(S(=O)(=O)N2CCN(C(=O)c3ccco3)CC2)c(Cl)cc1Cl	-1	i	4	0	0	3	.	.	.	.
O=C(O)c1cccnc1Sc1ccc(Br)cc1	0	i	-4	-3	2	-84*	20	97*	44	97*
COc1cccc(OCc2cc(/C=N/Nc3ccc(C(=O)O)cc3)ccc2OC)c1	0	i	0	0	-1	-84*	19	92*	5	95*
O=C(NCc1ccccn1)c1ccc(OC2CCN(Cc3cccs3)CC2)cc1	-1	i	-1	-1	-1	13	.	.	.	.
CCCCOC(=O)C1=C(C)Nc2ncnn2C1c1cc(OC)ccc1OC (stereo not drawn)	0	i	4	-2	-1	13	.	.	.	.
CCCC1(c2ccccc2)NC(=O)N(CC(=O)Nc2cc(OC)cc(OC)c2)C1=O (stereo not drawn)	-1	i	4	0	-1	-81*	7	?	-5	85*
Clc1ccc2oc(SCc3cccnc3)nc2c1	1	i	0	0	1	-81*	1	97*	15	96*
Cc1cc(=O)oc2cc(NC(=O)CN3C(=O)NC(C)(c4ccccc4)C3=O)ccc12 (stereo not drawn)	-2	i	5	-1	0	-84*	6	86*	-1	91*
CC(=O)NC/C(C)=N\Nc1ccc([N+](=O)[O-])cc1	-4	i	3	0	1	-86*	13	96*	55*	96*
COc1ccc(C(=O)Cn2nnc(-c3cccs3)n2)cc1	-2	i	2	-1	2	-81*	24	93*	-11	96*
O=C(O)c1ccc(N/N=C/c2ccc(-c3ccc(Cl)cc3Cl)o2)cc1	1	i	4	-1	-1	-90*	19	98*	1	97*
CC1(C)N=C(N)N=C(N)N1CCCCc1ccccc1	.	.	5	.	.	.	.	.	.	.
COc1ccccc1C(=O)NC(CCSC)C(=O)OCC(=O)N1CCN(S(=O)(=O)c2ccc(C)cc2)CC1 (stereo not drawn)	.	.	4	.	.	.	.	.	.	.
Clc1ccc(OCc2cc(-c3ccccc3)no2)cc1Cl	-3	i	5	0	-3	?	-16	97*	-25	98*
COc1ccc(NC(=O)CN2C(=O)NC(C)(c3ccccc3)C2=O)cc1Cl (stereo not drawn)	-1	i	-4	0	2	-95*	24	96*	14	98*
CN(C)c1cc[n+](CC(=O)Nc2ccc(Cl)c([N+](=O)[O-])c2)cc1	5	i	5	-1	2	-87*	4	96*	-5	97*
CCN(CC)S(=O)(=O)c1ccc(Oc2cccc(C(C)=O)c2)nc1	.	i	1	-3	-2	-85*	2	95*	-8	96*
Cc1occc1C(=O)NNC(=O)Nc1ccc(Cl)c(Cl)c1	-3	i	-9	-1	-7	-86*	16	93*	5	94*
CSCCC1NC(=O)N(CC(=O)Nc2cc(C)on2)C1=O (stereo not drawn)	2	.	-5	-2	.	.	.	.	.	.
SMILES	GSK3A inh	Rce1 inhib	Dyrk1A ADPGlo	STK33 kinase inh	GSK3beta inhib	AI-2 QS mod	JMH597 growth	BB721 lum counter	BB721 growth rt	JMH597 AI-2 mod
Cc1oc2cc3oc(=O)c(CCC(=O)NCCCN4CCOCC4)c(C)c3cc2c1C	0	i	-2	-1	0	6	.	.	.	.
CCCNS(=O)(=O)c1ccc(OCC(=O)Nc2ccc3c(c2)OCCO3)c(C)c1	-2	i	16	-2	3	11	.	.	.	.
O=C(NCc1ccc(Cl)cc1)Nc1ccc(F)cc1	-1	i	-3	0	5	?	-19	96*	-8	96*
NCCSC1CC(=O)N(c2ccc(Cl)c(Cl)c2)C1=O (stereo not drawn)	0	i	0	-1	-1	-80*	3	90*	34	94*
COc1ccc(N(C(=O)c2snc(C(N)=O)c2N)C(C(=O)NC2CCCC2)c2ccc(F)cc2)c(OC)c1 (stereo not drawn)	0	i	7	1	-2	-5	.	.	.	.
Cc1ccc(CSc2nnc(-c3cccnc3)n2N)cc1	-2	i	-4	-2	-2	-90*	-8	96*	-1	97*
Clc1cccc(OCc2nnc(-c3ccccc3Br)o2)c1	0	i	-2	2	1	-90*	?	97*	82*	98*
COc1ccc(-c2[nH]ncc2/C=N\NC(=O)c2ccc(Br)o2)cc1OC	24	i	9	3	-12	6	.	.	.	.
O=c1oc2ccccc2cc1NCc1ccccc1O	-2	i	9	0	0	-94*	14	97*	15	98*
